Experimental data reported in ChEMBL document CHEMBL1131620, “Identification of novel ligands for the gabapentin binding site on the alpha2delta subunit of a calcium channel and their evaluation as anticonvulsant agents” (J Med Chem, 1998).

experiment: Inhibition of specific binding of [3H]gabapentin to Gabapentin binding sites located on the alpha-2-delta subunit of calcium channel.; parameters: species or system Oryctolagus cuniculus
Method in brief: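 [3H]Gabapentin displacement from gabapentin sites on the calcium channel α2δ subunit. IC50 (nM) is the concentration giving half-maximal inhibition of specific radioligand binding.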

| SMILES | IC50 |
| --- | --- |
| CC1(C)CC(C)(C)CC(CN)(CC(=O)O)C1 | > 10000 nM |
| CC1(C)CCC(CN)(CC(=O)O)CC1 | 1310 nM |
| C[C@@H]1CCC[C@@](CN)(CC(=O)O)C1 | 42 nM |
| C[C@H]1CCC[C@](CN)(CC(=O)O)C1 | 73 nM |
| NC[C@]1(CC(=O)O)CC[C@@H](c2ccccc2)CC1 | > 10000 nM |
| C[C@@H]1C[C@H](C)CC(CN)(CC(=O)O)C1 (stereo in doubt; 28) | > 10000 nM |
| CC[C@H]1CC[C@@](CN)(CC(=O)O)CC1 | 700 nM |
| CC(C)C1CCCC(CN)(CC(=O)O)C1 (configuration not stated) | 6270 nM |
| NCC1(CC(=O)O)CCCCC1C1CCCCC1 (configuration not stated) | > 10000 nM |
| CC1(C)CCCC(CN)(CC(=O)O)C1 (configuration not stated) | 880 nM |
| CCCC1CCCC(CN)(CC(=O)O)C1 (configuration not stated) | 3300 nM |
| CCC1CCCC(CN)(CC(=O)O)C1 (configuration not stated) | 280 nM |
| NCC1(CC(=O)O)CCSCC1 | 385 nM |
| NCC1(CC(=O)O)CCCC(c2ccccc2)C1 (configuration not stated) | > 10000 nM |
| NCC1(CC(=O)O)CCOCC1 | 2380 nM |
| C[C@H]1CC[C@](CN)(CC(=O)O)CC1 | > 10000 nM |
| COC1CCCCC1(CN)CC(=O)O (configuration not stated) | > 10000 nM |
| C[C@@H]1C[C@H](C)CC(CN)(CC(=O)O)C1 (stereo in doubt; 27) | 140 nM |
| NCC1(CC(=O)O)CCNCC1 | > 10000 nM |
| CC1CCCC(CN)(CC(=O)O)C1 (configuration not stated) | > 10000 nM |
| C[C@H]1CC[C@@](CN)(CC(=O)O)CC1 | 440 nM |
